# Most compounds without a hit are left out; they make up all but 1.1% or so of the library.
# CAL PDZ FP-1: CAL PDZ (human) peptide binding inhibition; purified CAL PDZ, TMR-peptide fluorescence polarization, 1 h; hit rate 0.92% among 300,000; AID 602252; inhibition, % at 24.9 µM; Q9HD26;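 active means mean inhibition of at least 30% with at least half of replicates also reaching 30%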;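 further: 0% = DMSO neutral control and 100% = excess unlabeled competitor peptide PRC23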
# CAL PDZ FP-2: blocks peptide binding to human CAL PDZ domain | Q9HD26 | purified CAL PDZ, TMR-peptide fluorescence polarization, 1 h | inhibition, % at 20 µM | hit rate 0.02% among 330,000;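 active means highest replicate inhibition of at least 40%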;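 further: plate controls were DMSO neutral control wells for no effect and unlabeled competitor peptide control wells for full effect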
#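 material = purified tagged CAL PDZ domain construct (CerCALP) | buffer or medium = sodium phosphate/NaCl buffer pH 7.4 with TCEP, IgG, Thesit | reagent = TMR-labelled reporter peptide T*-PRC34 bound in PDZ groove | incubation = 1 h room-temperature incubation prior to read | measured by = fluorescence polarization (mP) | evaluation = percent inhibition from loss of millipolarization | control set = unlabelled peptide and DMSO controls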
# Keap1-Nrf2 PPI: Keap1-Nrf2 (human) interaction inhibition | Q14145 | Keap1 Kelch-Nrf2 peptide fluorescence polarization, 1536-well | inhibition, % at 9.4 µM | hit rate 0.15% among 340,000 | AID 504523; in the data active means inhibition above about 12%;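 further: human Keap1 Kelch domain with fluorescein labeled Nrf2 9mer peptide probe; 0% = neutral control wells and 100% = peptide positive control; higher means more block of Keap1 binding to Nrf2 peptide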
# Target sequence (Q14145 whole entry, looked up, the tested form may be a part): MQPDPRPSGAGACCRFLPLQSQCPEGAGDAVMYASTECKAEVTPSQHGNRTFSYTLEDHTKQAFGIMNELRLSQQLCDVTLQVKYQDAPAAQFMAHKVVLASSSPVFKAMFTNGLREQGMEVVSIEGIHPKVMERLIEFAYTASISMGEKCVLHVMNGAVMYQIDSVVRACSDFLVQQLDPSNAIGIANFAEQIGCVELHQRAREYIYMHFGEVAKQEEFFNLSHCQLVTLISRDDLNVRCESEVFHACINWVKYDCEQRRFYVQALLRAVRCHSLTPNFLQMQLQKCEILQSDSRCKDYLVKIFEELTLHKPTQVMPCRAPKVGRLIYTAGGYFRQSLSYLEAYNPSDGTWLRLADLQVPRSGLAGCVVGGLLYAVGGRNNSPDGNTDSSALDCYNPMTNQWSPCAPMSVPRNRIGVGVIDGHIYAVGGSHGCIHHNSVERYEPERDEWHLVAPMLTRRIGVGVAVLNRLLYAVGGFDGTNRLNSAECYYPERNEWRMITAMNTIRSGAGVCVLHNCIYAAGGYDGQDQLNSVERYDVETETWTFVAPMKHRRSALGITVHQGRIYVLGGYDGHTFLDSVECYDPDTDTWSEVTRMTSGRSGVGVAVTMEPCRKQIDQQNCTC
# miR122 inh: blocks miR-122 activity in Huh7 sensor cells | Huh7 miR-122 Renilla luciferase sensor, 48 h; neutral wells = 0, positive control = 100 | activation (reporter increase), % at 12.5 µM | AID 602342 | hit rate 0.3% among 340,000;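 active means mean replicate activation score at least 90 and every replicate individually at or above 90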;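 further: higher luciferase means less miR-122 activity so hits act as miR-122 inhibitors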
# LANA DNA inh: inhibitors of KSHV LANA C-terminal domain DNA binding; MBP-C-LANA/FAM-LBS DNA binding, fluorescence polarization; inhibition, % at 9 µM; hit rate 0.078% among 340,000; AID 504423;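 active means highest replicate inhibition at or above 60% at 9 µM, even if other replicates fall short; inactive means all replicates below 60% inhibition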;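 further: 0% = neutral control wells and 100% = 4 µM acridine orange control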
# Keap1 Kelch bind: binds and thermally shifts human Keap1 Kelch domain | shares compounds with Keap1-Nrf2 PPI | hit rate 8% among 400 | AID 651823 | Keap1 Kelch thermal shift, delta Tm; hits give high values | max delta Tm, degrees C; in the data active means max delta Tm above about 0.48 degrees C
# Dye-only ctr: counter-screen for Keap1 thermal shift hits: dye-only artifacts; shares compounds with Keap1-Nrf2 PPI; Sypro Orange dye-only thermal melt, no protein, delta Tm; top dose 26 µM; delta Tm, degrees C (test concentration not listed); 140 tested, under 10 active; AID 651858;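 active means at highest dose tested, delta Tm positive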
# * hit, by the source's call; · = no result shown; [ ] = another dose, or the depositor's remark.
SMILES,CAL PDZ FP-1,CAL PDZ FP-2,Keap1-Nrf2 PPI,miR122 inh,LANA DNA inh,Keap1 Kelch bind,others
O=C(COC(=O)c1cccnc1Cl)Nc1ccc(N2CCCCC2)cc1,·,0,43*,-8,·,-0.12,Dye-only ctr=-27
C[C@H](CO)N1C[C@H](C)[C@H](CN(C)C(=O)c2cccc(F)c2)Oc2cc(-c3ccncc3)ccc2S1(=O)=O,·,·,·,3[16.7 µM],·,·,
CCN(CC)c1ccc2cc(S(=O)(=O)c3ccc(Cl)cc3)c(=O)oc2c1,·,-1,33*,-6,41,0.91,Dye-only ctr=-23
C[C@@H]1CCCCO[C@@H](CN(C)S(C)(=O)=O)[C@H](C)CN([C@H](C)CO)C(=O)c2cc(NC(=O)Cc3ccccc3)ccc2O1,·,·,·,3[16.7 µM],·,·,
C[C@H](CO)N1C[C@H](C)[C@@H](CN(C)Cc2ccc(Oc3ccccc3)cc2)Oc2ccc(N(C)C)cc2CC1=O,·,·,·,-2[16.7 µM],·,·,
O=C(NNC(=O)c1ccc[nH]1)c1cccc(C(F)(F)F)c1,-4,-2,-4,-7,-2,·,
CSc1nsc2nc(=O)c(/C=C3\C=Nc4ccccc43)c(N)n12,-4,-5,14*,-2,24,0.74*,
O=C(C[C@@H]1C[C@H]2c3cc(NC(=O)Nc4ccccc4F)ccc3O[C@H]2[C@@H](CO)O1)NCC1CC1,·,·,·,0[16.7 µM],·,·,
O=C1C(=Cc2ccco2)CCC1=Cc1ccco1,0,0,20*,-6,116*,0.86*,
Oc1ccc2nnc3c(Br)cnn3c2c1,-6,-1,37*,·,67*,-0.17,
COc1cc(NC2c3ccccc3C(=O)N2Cc2ccccc2)cc(OC)c1OC (configuration not stated),-14,-2,0,·,0,·,
Cc1cccc(C(=O)NNC(=O)c2ccc(F)cc2)c1,-3,-2,-2,·,-1,·,
CC(=O)N1CCN(S(=O)(=O)c2cccc(C(=O)NNC(=O)c3ccc(Br)cc3)c2)CC1,·,1,48*,-3,27,0,Dye-only ctr=-23
Oc1ccc2c(c1)OCC1(O)Cc3cc(O)c(O)cc3C21 (configuration not stated),4,1,18*,-3,19,-0.11,
O=C1c2cccc3c(O)ccc(c23)C(=O)N1Cc1ccco1,0,0,37*,-5,76*,0.29,
CC(C)(C)c1cc[n+](-c2[nH]c(=O)sc2/C=N/NC([S-])=Nc2ccccc2)cc1,·,0,31*,2,51,-0.09,Dye-only ctr=-23
Cc1ccc(S(=O)(=O)NCCCCCCNS(=O)(=O)c2ccc(C)cc2)cc1,·,·,·,28,·,·,
Cc1ccc(C(=O)NNC(=O)c2n[nH]c(=O)c3ccccc23)cc1C,·,-1,33*,-5,15,-0.04,
CCOC(=O)c1c(=O)n(O)c2ccc(OC)cc2[n+]1[O-],-2,0,19*,-2,26,0.01,
COc1cccc(S(=O)(=O)N(C)C[C@H]2Oc3ncc(C#CC(C)C)cc3C(=O)N([C@@H](C)CO)C[C@@H]2C)c1,·,·,·,-3[16.7 µM],·,·,
O=[N+]([O-])c1ccc(S(=O)(=O)c2ccccc2)nc1,1,0,13*,·,-1,-0.08,
O=C(O)C1CC=CCC1C(=O)NCc1ccccc1 (configuration not stated),·,-2,-6,20,0,·,
COc1cccc(C(=O)NC(=S)Nc2ccc(N3CCCC3)cc2)c1,-2,1,-2,-1,1,·,
C[C@@H]1CN([C@@H](C)CO)C(=O)c2cc(NC(=O)C3CC3)ccc2O[C@@H]1CN(C)C(=O)Nc1ccccc1,·,·,·,5[16.7 µM],·,·,
O=C1NC(c2cc(Cl)cc([N+](=O)[O-])c2O)Nc2ccccc21 (configuration not stated),-3,-3,49*,-6,1,0.25,
CCC(=O)N(C)C[C@H]1Oc2cc(-c3ccccc3OC)ccc2S(=O)(=O)N([C@H](C)CO)C[C@@H]1C,·,·,·,4[16.7 µM],·,·,
c1ccc(Nc2nc3ccccc3n3nnnc23)cc1,5,0,24*,·,12,-0.12,Dye-only ctr=-28
O=c1[nH]c(=S)[nH]c2c1C(c1ccc(Br)cc1)c1c([nH]c(=S)[nH]c1=O)O2,31*,·,45*,-5,112*,-0.12,Dye-only ctr=-26
CC1Cc2cc(/C=C3/SC(N4CCC(C(N)=O)CC4)=NC3=O)ccc2O1 (configuration not stated),·,-7,21*,-2,11,-0.12,
